Test results taken from publication PMC9378630 (Chemmedchem, 2022).
Where “and” joins values, the source holds several entries; their conditions need not be identical. Identical values can stand only once. Like-named read-outs stand apart in the source and are kept apart here.

Columns and labels:
CatSper [1] = target: T1, CatSper (Homo sapiens, UniProt Q7RTX7+Q86XQ3+Q8NEC5+Q96P56); test: Progesterone-induced calcium uptake; type: cell-based
[2] = AlamarBlue cytotoxicity assay in human sperm; type: cell-based; settings: human, human sperm
Method in brief: (§1)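 Sperm isolated by centrifugation: liquefied at 37 °C, HTF-washed twice, 800×g, resuspended in Low/Low (low pH/low K+) buffer. Mixed with test compound (2.2x in Low/Low). 8 half-log concentrations, 100 μM to 32 nM final, in duplicate. AlamarBlue at 37 °C, 560/590 nm fluorescence every 15 min over 3 h. IC50 from concentration-response fit.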

human SLO3 and LRRC52 = target: T2, human SLO3 and LRRC52 (Homo sapiens, UniProt A8MYU2); type: cell-based; settings: for hSLO3 current in the presence of compound, % of control: 10 μM, +60 mV, n=5 cells, mean±SD in text; for inhibition at 10 µM: HEK293, read-out: Inhibition at 10 μM [%] hSlo3
T2 sequence (A8MYU2 1-1149): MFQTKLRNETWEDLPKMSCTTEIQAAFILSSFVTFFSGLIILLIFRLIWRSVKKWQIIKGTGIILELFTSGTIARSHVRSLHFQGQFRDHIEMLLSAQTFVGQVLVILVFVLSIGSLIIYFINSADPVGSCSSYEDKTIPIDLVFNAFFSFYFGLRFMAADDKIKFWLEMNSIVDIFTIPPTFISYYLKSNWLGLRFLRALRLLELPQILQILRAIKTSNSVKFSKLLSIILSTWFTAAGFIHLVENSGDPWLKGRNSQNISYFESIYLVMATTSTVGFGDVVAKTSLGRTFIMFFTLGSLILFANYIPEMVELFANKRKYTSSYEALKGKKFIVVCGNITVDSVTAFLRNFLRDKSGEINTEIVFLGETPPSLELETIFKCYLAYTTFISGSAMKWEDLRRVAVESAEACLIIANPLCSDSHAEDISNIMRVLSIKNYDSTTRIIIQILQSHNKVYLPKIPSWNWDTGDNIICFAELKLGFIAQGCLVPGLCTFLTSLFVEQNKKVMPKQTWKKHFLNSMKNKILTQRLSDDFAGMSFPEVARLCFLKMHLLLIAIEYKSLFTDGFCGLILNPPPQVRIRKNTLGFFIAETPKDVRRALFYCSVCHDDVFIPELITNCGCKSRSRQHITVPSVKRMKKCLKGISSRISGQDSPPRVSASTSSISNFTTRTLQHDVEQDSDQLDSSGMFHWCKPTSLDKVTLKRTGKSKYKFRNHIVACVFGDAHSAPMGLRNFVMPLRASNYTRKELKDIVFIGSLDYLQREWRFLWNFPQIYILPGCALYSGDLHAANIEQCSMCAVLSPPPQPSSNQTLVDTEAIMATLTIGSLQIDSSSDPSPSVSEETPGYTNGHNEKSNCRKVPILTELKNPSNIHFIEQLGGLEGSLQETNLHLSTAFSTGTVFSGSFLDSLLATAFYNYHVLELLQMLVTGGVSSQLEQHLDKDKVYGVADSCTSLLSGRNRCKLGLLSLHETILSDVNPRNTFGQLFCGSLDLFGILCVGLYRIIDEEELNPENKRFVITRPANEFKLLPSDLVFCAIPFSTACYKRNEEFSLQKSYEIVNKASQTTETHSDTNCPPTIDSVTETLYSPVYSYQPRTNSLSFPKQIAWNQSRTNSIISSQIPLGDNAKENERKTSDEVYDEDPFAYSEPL
T2 sequence (Q8N7C0 24-313 partner): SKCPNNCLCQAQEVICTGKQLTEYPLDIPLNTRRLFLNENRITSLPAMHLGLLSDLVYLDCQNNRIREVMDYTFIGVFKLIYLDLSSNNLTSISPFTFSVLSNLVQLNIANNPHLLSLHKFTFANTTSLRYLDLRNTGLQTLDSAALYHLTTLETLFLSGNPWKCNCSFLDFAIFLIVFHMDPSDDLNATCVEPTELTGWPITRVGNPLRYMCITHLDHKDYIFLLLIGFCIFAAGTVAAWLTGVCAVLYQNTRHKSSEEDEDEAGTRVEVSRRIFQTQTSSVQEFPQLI

CatSper [3] = target: T1, CatSper; test: Whole cell patch clamp electrophysiology of ICatSper in human sperm; type: cell-based; settings: for Inhibition (block) of the inward ICatSper: 10 μM compound, human sperm, CsDVF
Method in brief: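 Swim-up sperm, seal at cytoplasmic droplet in HS buffer (pH 7.4), 12–18 MΩ pipettes with CsDVF internal. Break-in by 1 ms 450 mV pulses. Control current in CsDVF bath, then 10 μM compound for ~8–10 s. Ramp −80 to +80 mV from 0 mV every 3 s. Current density at ±80 mV, room temperature. Washout with CsDVF.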

[4] = AlamarBlue cytotoxicity assay in IMR-90 fibroblasts; type: cell-based, human; settings: human, IMR-90 lung fibroblast cells
Method in brief: (§2)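 IMR-90 lung fibroblasts cultured 2 weeks in EMEM + 10% FBS, split 2–4 days before use, trypsin-EDTA detached and resuspended in culture medium. Added to test compound (2.2x in Low/Low buffer). 8 half-log concentrations, 100 μM to 32 nM final, in duplicate. AlamarBlue added, 37 °C, fluorescence 560/590 nm read every 30 min over 7 h. IC50 from concentration-response fit.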

IMR‐90 fibroblasts = test: as above; type: cell-based, human; settings: at concentrations fully inhibiting CatSper; AlamarBlue, 2 h
Method in brief: as §2

human sperm [5] = test: CASA: progesterone-induced hyperactivated motility; type: cell-based; settings: 10 μM compound, 100 nM progesterone, HAM measured after 4 h
human sperm [6] = test: Computer-aided sperm analysis; type: cell-based; settings: 10 μM, 4 h incubation with human sperm
Method in brief: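 Motile sperm selected by swim-up into bicarbonate-free HAM's-F10 (37 °C, 5% CO2, 1 h), ≥10×10^6 cells/mL. Incubated 4 h with increasing test compound concentrations. CASA at 37 °C gives total and progressive motility from VAP, VSL, VCL, LIN and STR, as % of population. ≥10 fields/≥200 cells. Mean±SEM of ≥3 experiments; one-way ANOVA with Dunnett's test.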

hNav1.5 = hNav1.5 (Homo sapiens, UniProt Q14524); test: hNav1.5 manual patch-clamp in CHO cells; type: cell-based; settings: read-out: Inhibition at 10 μM [%] hNav1.5
hNav1.5, sequence (Q14524 whole entry): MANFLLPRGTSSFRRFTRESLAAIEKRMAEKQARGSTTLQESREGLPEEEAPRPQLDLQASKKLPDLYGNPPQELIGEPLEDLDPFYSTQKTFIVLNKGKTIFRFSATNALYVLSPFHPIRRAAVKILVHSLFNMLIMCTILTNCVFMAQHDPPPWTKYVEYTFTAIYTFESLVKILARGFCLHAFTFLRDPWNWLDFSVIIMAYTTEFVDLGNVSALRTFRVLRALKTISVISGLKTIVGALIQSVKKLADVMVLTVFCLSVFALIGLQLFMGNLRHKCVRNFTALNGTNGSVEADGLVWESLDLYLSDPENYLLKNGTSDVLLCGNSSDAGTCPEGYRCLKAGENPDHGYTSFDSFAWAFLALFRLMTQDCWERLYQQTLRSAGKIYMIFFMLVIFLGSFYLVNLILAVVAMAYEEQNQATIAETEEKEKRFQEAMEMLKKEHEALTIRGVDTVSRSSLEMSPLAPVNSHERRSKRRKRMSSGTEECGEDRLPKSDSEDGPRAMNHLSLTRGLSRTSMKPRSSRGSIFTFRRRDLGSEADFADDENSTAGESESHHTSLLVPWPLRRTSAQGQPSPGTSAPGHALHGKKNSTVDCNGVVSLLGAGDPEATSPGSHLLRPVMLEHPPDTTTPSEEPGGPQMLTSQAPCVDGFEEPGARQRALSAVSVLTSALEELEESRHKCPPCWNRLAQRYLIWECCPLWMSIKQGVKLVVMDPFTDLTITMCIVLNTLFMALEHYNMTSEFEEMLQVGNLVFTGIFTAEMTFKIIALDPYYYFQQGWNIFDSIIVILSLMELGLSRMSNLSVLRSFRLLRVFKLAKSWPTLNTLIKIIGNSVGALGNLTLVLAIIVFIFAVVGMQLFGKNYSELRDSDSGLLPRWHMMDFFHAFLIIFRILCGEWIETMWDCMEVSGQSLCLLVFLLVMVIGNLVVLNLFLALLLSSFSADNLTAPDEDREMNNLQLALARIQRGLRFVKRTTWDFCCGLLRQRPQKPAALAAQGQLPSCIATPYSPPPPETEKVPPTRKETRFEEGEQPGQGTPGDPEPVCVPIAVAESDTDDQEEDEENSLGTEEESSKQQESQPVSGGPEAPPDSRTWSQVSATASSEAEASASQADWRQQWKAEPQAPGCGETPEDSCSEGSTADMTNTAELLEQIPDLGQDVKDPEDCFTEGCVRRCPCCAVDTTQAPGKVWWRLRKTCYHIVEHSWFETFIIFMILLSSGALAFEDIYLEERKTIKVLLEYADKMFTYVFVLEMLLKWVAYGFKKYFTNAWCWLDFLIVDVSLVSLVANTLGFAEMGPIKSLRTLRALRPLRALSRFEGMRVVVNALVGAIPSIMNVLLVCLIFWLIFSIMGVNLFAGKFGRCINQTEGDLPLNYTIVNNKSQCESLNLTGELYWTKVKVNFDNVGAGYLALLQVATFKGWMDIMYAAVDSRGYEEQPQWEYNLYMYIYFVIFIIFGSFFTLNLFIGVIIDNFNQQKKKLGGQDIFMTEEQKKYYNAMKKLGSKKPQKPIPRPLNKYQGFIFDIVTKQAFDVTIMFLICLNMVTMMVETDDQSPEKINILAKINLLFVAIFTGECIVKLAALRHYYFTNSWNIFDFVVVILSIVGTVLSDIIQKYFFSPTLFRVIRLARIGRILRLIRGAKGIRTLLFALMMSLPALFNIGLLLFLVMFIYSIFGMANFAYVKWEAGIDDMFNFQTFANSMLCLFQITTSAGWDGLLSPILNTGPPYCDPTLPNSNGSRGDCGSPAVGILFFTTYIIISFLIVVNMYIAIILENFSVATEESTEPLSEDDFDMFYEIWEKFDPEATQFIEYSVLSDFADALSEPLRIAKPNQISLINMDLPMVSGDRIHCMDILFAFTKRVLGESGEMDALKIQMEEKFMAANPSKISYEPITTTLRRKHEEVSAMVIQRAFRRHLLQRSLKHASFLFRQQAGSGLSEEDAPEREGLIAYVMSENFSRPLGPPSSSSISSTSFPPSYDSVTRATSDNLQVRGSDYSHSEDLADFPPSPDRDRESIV

hCav1.2 = hCav1.2 (Homo sapiens, UniProt Q13936); test: hCav1.2 FLIPR assay in stably expressing cell line; type: cell-based; settings: read-out: Inhibition at 10 μM [%] hCav1.2
human sperm [7] = test: CASA: PGE1-induced hyperactivated motility; type: cell-based; settings: 100 nM compound, 100 nM PGE1, HAM measured after 4 h
hERG = hERG (Homo sapiens, UniProt Q12809); test: hERG manual patch-clamp in HEK293 cells; type: cell-based; settings: HEK293 cells expressing hERG
hERG, sequence (Q12809 whole entry): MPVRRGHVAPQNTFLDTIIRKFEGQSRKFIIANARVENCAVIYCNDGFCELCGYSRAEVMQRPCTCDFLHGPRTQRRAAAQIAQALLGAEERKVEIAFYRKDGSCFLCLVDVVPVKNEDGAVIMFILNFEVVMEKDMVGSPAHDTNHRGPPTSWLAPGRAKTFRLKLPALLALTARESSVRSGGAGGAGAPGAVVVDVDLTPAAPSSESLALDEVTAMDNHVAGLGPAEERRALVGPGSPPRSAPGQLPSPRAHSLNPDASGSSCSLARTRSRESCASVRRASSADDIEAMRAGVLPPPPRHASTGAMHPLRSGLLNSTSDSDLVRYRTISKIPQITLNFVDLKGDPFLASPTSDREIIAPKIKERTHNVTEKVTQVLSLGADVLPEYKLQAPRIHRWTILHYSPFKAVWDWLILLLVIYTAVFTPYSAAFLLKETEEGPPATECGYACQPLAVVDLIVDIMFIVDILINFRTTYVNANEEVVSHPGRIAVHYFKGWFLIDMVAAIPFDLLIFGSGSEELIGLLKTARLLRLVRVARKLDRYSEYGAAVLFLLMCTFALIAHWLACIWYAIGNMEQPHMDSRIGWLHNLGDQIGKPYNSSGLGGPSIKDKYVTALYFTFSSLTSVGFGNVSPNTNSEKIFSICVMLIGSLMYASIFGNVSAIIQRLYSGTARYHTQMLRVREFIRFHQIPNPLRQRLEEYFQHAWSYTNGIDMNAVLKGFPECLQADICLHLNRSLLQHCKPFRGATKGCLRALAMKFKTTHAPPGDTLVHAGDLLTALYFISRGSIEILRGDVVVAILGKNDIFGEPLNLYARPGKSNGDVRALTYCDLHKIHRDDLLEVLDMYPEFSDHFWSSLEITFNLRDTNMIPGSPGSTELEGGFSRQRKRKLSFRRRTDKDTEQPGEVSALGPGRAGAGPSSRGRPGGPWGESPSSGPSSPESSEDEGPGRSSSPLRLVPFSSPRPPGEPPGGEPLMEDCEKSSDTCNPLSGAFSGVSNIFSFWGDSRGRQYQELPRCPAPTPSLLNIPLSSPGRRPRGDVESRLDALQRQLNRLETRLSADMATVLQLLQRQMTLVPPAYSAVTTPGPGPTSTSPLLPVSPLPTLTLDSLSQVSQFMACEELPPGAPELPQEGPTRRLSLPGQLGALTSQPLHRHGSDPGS

human sperm [8] = test: AlamarBlue cytotoxicity assay in human sperm; type: cell-based; settings: human sperm and IMR‐90 fibroblasts
Method in brief: as §1

CatSper [9] = target: T1, CatSper; settings: reported previously; cited from earlier work
[10] = read-out: Inhibition at 10 μM [%] CatSper
[11] = read-out: Inhibition (block) of the inward ICatSper

IC50 (CatSper [1]) [µM] | hSLO3 current in the presence of compound, % of control (human SLO3 and LRRC52) | inhibition at 10 µM (CatSper [3]; [10]) [%] | inhibition at 10 µM (CatSper [3]; [11]) [%] | SMILES | IC50 at 3 h [2] [µM] | IC50 at 7 h [4] [µM] | inhibition at 10 µM (hNav1.5) [%] | inhibition at 10 µM (hCav1.2) [%] | also measured
5.4 ± 0.4 | – | – | – | CN1CCCC(n2nc(Cc3ccc(Cl)cc3)c3ccccc3c2=O)CC1 (stereo not drawn) [6 a, azelastine, reference compound] | – | – | – | – | –
8.3 ± 1.1 | 66.3±8.5 % of control | 100 | – | O=c1c2ccccc2c(Cc2ccc(Cl)cc2)nn1C1CCCNCC1 (stereo not drawn) [6 b, 2‐(Azepan‐4‐yl)‐4‐(4‐chlorobenzyl)phthalazin‐1(2H)‐one] | 84 ± 10 | 68 ± 5 | – | – | Inhibition (block) of the inward ICatSper (CatSper [3]): near complete inhibition; Effect on IMR‐90 viability (IMR‐90 fibroblasts): reduce viability slightly; Reduction of progesterone-induced HAM (human sperm [5]): statistically significant
> 100 | – | – | – | N=C(N)NC(=O)c1nc(Cl)c(N)nc1N [1 d, amiloride, reference compound] | – | – | – | – | –
4.9 ± 0.6 | – | 83 | 84 | O=C(Nc1cccc(C(F)(F)F)c1)N1CCN(c2cccc(C(F)(F)F)c2)CC1 [4 a, N ,4‐Bis(3‐(trifluoromethyl)phenyl)piperazine‐1‐carboxamide] | > 100 | > 100 | 95 | 65 | hSLO3 current in the presence of compound, % of control (human SLO3 and LRRC52; 10 µM): 24.6±9.1 % of control and 25 % of control; inhibition at 10 µM (human SLO3 and LRRC52): 75%; Progressive motility (CASA) (human sperm [6]): substantially reduced; Total motility (CASA) (human sperm [6]): substantially reduced; Reduction of progesterone-induced HAM (human sperm [5]): statistically significant
7.5 ± 1.3 | – | 73 | 65 | OC1(c2ccc(Cl)cc2)CCN(Cc2c[nH]c3ccccc23)CC1 [2 a, 4‐(4‐Chlorophenyl)‐1‐(1H‐indol‐3‐ylmethyl)‐4‐piperidinol] | > 100 | > 100 | 77 | 39 | Inhibition of PGE1-induced HAM (human sperm [7]): greatly reduced HAM; inhibition at 10 µM (hERG): 100%; Effect on IMR‐90 viability (IMR‐90 fibroblasts): reduce viability slightly
3.4 ± 0.4 | 83.2±7.8 % of control | – | 47 | N=c1n(CCN2CCCCC2)c2ccccc2n1CC(O)c1cccc(Br)c1 (stereo not drawn) [5 f, 1‐(3‐Bromophenyl)‐2‐(2‐imino‐3‐(2‐(piperidin‐1‐yl)ethyl)‐2,3‐dihydro‐1H‐benzo[d]imidazol‐1‐yl)ethan‐1‐ol] | > 100 | 83 ± 14 | – | – | Progressive motility (CASA) (human sperm [6]): substantially reduced; Total motility (CASA) (human sperm [6]): substantially reduced; Reversibility of ICatSper block on washout (CatSper [3]; washed out with CsDVF after 10 μM compound): apparent irreversible loss of channel function
– | – | – | – | COCC(=O)O[C@]1(CCN(C)CCCc2nc3ccccc3[nH]2)CCc2cc(F)ccc2[C@@H]1C(C)C [Mibefradil, reference compound] | 25 ± 2 | 22 ± 1 | – | – | Separation between potencies for blocking calcium influx and cytotoxicity (human sperm [8]): low separation; Reversibility of CatSper block (CatSper [9]): irreversible loss of channel function
20 ± 1 | – | – | 89 | CCN(CC)CCNC(=O)C1CCN(c2ccc3nnc(-c4cccc(C)c4)n3n2)CC1 [7 a, N ‐(2‐(Diethylamino)ethyl)‐1‐(3‐(m–tolyl)‐[1,2,4]triazolo[4,3‐b]pyridazin‐6‐yl)piperidine‐4‐carboxamide] | > 100 | > 100 | – | -9 | hSLO3 current in the presence of compound, % of control (human SLO3 and LRRC52; 10 µM): 37.5±5.6 % of control and 38 % of control; Progressive motility (CASA) (human sperm [6]): substantially reduced; Total motility (CASA) (human sperm [6]): substantially reduced; Reduction of progesterone-induced HAM (human sperm [5]): statistically significant
3.6 ± 0.6 | 58.5±12.5 % of control | 96 | – | Cc1cc(C)c2nc(C)cc(NCCc3ccccc3)c2c1 [3 a, 2,6,8‐Trimethyl‐N‐(2‐phenylethyl)‐4‐quinolinamine] | > 100 | 96 ± 5 | 94 | 10 | inhibition at 10 µM (human SLO3 and LRRC52): 42%; inhibition at 10 µM (hERG): 100%; Inhibition (block) of the inward ICatSper (CatSper [3]): near complete inhibition
5.4 ± 0.6 | 101.5±6.4 % of control | – | – | NC(N)=NC(=O)c1nc(Cl)c(N2CCCCCC2)nc1N [1 a, 3‐Amino‐5‐(azepan‐1‐yl)‐6‐chloro‐N‐(diaminomethylene)pyrazine‐2‐carboxamide] | > 100 | > 100 | 68 | 4 | inhibition at 10 µM (human SLO3 and LRRC52): -2%; inhibition at 10 µM (hERG): 92%

SMILES | IC50 (CatSper [1]) [µM] | hSLO3 current in the presence of compound, % of control (human SLO3 and LRRC52) | inhibition at 10 µM (CatSper [3]; [10]) [%] | inhibition at 10 µM (CatSper [3]; [11]) [%] | IC50 at 3 h [2] [µM] | IC50 at 7 h [4] [µM] | inhibition at 10 µM (hNav1.5) [%] | inhibition at 10 µM (hCav1.2) [%] | also measured
c1ccc(CN2CCC(c3c[nH]c4ccccc34)CC2)cc1 [2 l, 3‐(1‐benzylpiperidin‐4‐yl)‐1H‐indole] | > 100 | – | – | – | – | – | – | – | –
